Data published in article PMC11568772 (Drug Design, Development and Therapy, 2024).

Legend:
[1] = test system: breast cancer (MCF-7) cell line; assay: MTT cytotoxicity, MCF-7; assay type: cell-based; conditions: Homo sapiens, MCF7, 24 h, read-out: IC50 MCF-7
Outline: (§1)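 Cells were grown in medium with 10% FBS, penicillin/streptomycin, 37°C, 5% CO2, then seeded at 1.0×10^4 cells/well and held 48 h. Test compound was added at 1.56, 3.125, 6.25, 12.5, 25, 50 and 100, for 24 h. MTT (5 mg/mL stock) was added for 4 h, formazan dissolved in DMSO and A570 read. Viability was taken relative to untreated wells. IC50 came from a Boltzmann sigmoidal fit, in triplicate, mean ± SD.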

[2] = test system: hepatocellular (HePG2) carcinoma cell line; assay: MTT cytotoxicity, HePG-2; assay type: cell-based; conditions: Homo sapiens, HepG2, 24 h, read-out: IC50 HePG-2
[3] = test system: HCT-116, HePG-2, HeLa and MCF-7 cells; assay: MTT cytotoxicity summarised over the 4 cancer cell lines; assay type: cell-based; conditions: Homo sapiens, read-out: IC50 range of one compound over the cancer cell lines
Outline: as §1

[4] = test system: colorectal (HCT116) carcinoma cell line; assay: MTT cytotoxicity, HCT-116; assay type: cell-based; conditions: Homo sapiens, HCT-116, 24 h, read-out: IC50 HCT-116
[5] = test system: human cervical (Hela) carcinoma cell line; assay: MTT cytotoxicity, Hela; assay type: cell-based; conditions: 24 h, read-out: IC50 Hela
Outline: as §1

[6] = test system: WI-38 normal fibroblast cells; assay: MTT cytotoxicity towards normal human cells WI-38; assay type: cell-based; conditions: WI-38, 24 h, read-out: IC50 WI-38
[7] = test system: VEGF-induced proliferation; conditions: read-out: IC50 VEGF-induced proliferation; cited from earlier work
VEGFR-2 enzyme = VEGFR-2 enzyme (Homo sapiens, UniProt P35968); assay: VEGFR-2 kinase inhibitory assay; assay type: biochemical; conditions: for inhibition at 0.01 µM: read-out: % Inhibition 0.01 μM, VEGFR-2 enzyme, 0.01 μM; for inhibition at 0.1 µM: read-out: % Inhibition 0.1 μM, VEGFR-2 enzyme, 0.1 μM; for inhibition at 10 µM: read-out: % Inhibition 10 μM, VEGFR-2 enzyme, 10 μM; for inhibition at 1 µM: read-out: % Inhibition 1 μM, VEGFR-2 enzyme, 1 μM; for inhibition at 100 µM: read-out: % Inhibition 100 μM, VEGFR-2 enzyme, 100 μM
MCF-7 cells [8] = assay: Annexin V-FITC/PI apoptosis assay; assay type: cell-based, human; conditions: MCF-7, 24 hours of incubation
Outline: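 MCF-7 cells were treated with test compound for 24 h, with DMSO as control. 1–5×10^5 cells were pelleted by centrifugation and resuspended in binding buffer. They were stained with Annexin V-FITC and PI for 5 min at room temperature in the dark, then analysed by flow cytometry. Quadrants: Q1 necrotic, Q2 late apoptotic, Q3 live, Q4 early apoptotic.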

MCF-7 cells [9] = assay: Cell cycle analysis by PI staining and flow cytometry; assay type: cell-based, human; conditions: MCF-7, 24 h at IC50 of the compound
[10] = test system: prostate cancer PC3 cell line; conditions: read-out: IC50 PC3 cell line; cited from earlier work
VEGFR-2 = conditions: read-out: IC50 VEGFR-2; reference medicine pazopanib; cited from earlier work

VEGFR-2 enzyme, sequence (P35968 20-1356): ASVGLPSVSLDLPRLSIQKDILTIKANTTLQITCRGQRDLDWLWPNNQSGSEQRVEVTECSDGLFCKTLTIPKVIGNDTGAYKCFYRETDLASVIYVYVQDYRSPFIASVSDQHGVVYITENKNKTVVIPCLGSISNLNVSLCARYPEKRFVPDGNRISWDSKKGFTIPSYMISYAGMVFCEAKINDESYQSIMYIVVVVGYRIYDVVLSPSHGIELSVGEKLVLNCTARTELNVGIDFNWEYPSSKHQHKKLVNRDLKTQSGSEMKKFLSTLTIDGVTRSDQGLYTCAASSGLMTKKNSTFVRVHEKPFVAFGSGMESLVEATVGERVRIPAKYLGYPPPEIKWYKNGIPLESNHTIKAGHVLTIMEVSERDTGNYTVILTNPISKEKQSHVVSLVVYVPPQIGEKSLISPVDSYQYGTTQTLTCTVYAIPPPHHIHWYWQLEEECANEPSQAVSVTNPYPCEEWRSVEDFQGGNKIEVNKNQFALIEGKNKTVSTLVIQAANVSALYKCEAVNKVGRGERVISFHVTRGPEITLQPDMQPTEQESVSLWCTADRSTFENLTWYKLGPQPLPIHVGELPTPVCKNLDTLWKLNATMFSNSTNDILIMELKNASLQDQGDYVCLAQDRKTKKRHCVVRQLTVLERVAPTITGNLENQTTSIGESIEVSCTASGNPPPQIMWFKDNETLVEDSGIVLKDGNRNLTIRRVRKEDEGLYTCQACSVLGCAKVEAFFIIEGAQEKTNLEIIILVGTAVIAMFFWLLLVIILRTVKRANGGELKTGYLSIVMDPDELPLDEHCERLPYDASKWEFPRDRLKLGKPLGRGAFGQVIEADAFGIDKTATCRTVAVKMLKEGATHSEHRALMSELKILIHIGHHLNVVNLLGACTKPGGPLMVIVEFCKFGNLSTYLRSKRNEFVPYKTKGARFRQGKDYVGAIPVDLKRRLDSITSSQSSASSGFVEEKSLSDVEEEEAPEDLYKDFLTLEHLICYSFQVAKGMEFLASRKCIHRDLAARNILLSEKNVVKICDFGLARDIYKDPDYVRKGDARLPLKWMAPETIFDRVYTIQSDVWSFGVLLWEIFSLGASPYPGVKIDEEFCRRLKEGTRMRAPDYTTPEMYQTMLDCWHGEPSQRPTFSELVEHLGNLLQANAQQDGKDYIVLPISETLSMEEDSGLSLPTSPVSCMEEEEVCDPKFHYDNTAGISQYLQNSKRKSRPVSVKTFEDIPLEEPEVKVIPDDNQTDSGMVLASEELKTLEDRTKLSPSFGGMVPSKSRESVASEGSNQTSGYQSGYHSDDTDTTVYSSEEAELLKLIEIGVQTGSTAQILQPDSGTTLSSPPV

| SMILES | IC50 [1] [µM] | IC50 [2] [µM] | IC50 [3] [µM] | IC50 [4] [µM] | IC50 [5] [µM] | IC50 [6] [µM] | also measured |
| --- | --- | --- | --- | --- | --- | --- | --- |
| O=C(NCCSc1nc2ccccc2c(=O)n1-c1ccccc1)Nc1ccc(Br)cc1 [Compound 5c, 1-(4-Bromophenyl)-3-(2-((4-Oxo-3-Phenyl-3,4-Dihydroquinazolin-2-Yl)thio)ethyl)urea] | 55.1 ± 3.2 | 57.8 ± 3.6 | 48.2 to 67.7 | 48.2 ± 3 | 67.7 ± 3.9 | > 100 | – |
| COc1cc2c(Oc3ccc4[nH]c(C)cc4c3F)ncnc2cc1OCCCN1CCCC1 [Cediranib] | – | – | – | – | – | – | IC50 [7]: < 0.001 µM |
| O=C(NCCSc1nc2ccccc2c(=O)n1-c1ccccc1)NCCc1ccccc1 [Compound 5h, 1-(2-((4-Oxo-3-Phenyl-3,4-Dihydroquinazolin-2-Yl)thio)ethyl)-3-Phenethylurea] | 13.9 ± 1.1 | 6.74 ± 0.5 | – | 5.89 ± 0.3 | 11.6 ± 0.9 | 41.1 ± 2.6 | IC50 (VEGFR-2 enzyme): 0.215 µM; % Inhibition 1 μM (VEGFR-2 enzyme; VEGFR-2 enzyme, 1 μM): 65.78%; % Inhibition 100 μM (VEGFR-2 enzyme; VEGFR-2 enzyme, 100 μM): 93.07%; inhibition at 0.01 µM (VEGFR-2 enzyme): 25.3%; inhibition at 0.1 µM (VEGFR-2 enzyme): 40.1%; inhibition at 10 µM (VEGFR-2 enzyme): 86.1% |
| COc1ccc(NC(=O)NCCSc2nc3cc(Cl)ccc3c(=O)n2-c2ccccc2)cc1 [Compound 5j, 1-(2-((7-Chloro-4-Oxo-3-Phenyl-3,4-Dihydroquinazolin-2-Yl)thio)ethyl)-3-(4-Methoxyphenyl)urea] | 16 ± 1.3 | 12.3 ± 1 | 9.51 to 16 | 9.51 ± 0.9 | 19.1 ± 1.4 | 38.5 ± 2.5 | – |
| COc1ccc(CNC(=O)NCCSc2nc3ccccc3c(=O)n2-c2ccccc2)cc1 [Compound 5f, 1-(4-Methoxybenzyl)-3-(2-((4-Oxo-3-Phenyl-3,4-Dihydroquinazolin-2-Yl)thio)ethyl)urea] | 18.7 ± 1.5 | 34.2 ± 2.4 | 14.8 to 34.2 | 14.8 ± 1.3 | 31.5 ± 2.3 | 91.4 ± 5.1 | – |
| O=C(NCCSc1nc2cc(Cl)ccc2c(=O)n1-c1ccccc1)NCc1ccccc1 [Compound 5n, 1-Benzyl-3-(2-((7-Chloro-4-Oxo-3-Phenyl-3,4-Dihydroquinazolin-2-Yl)thio)ethyl)urea] | 48.7 ± 3 | 52.4 ± 3.4 | – | 44.2 ± 2.8 | 61.5 ± 3.7 | 73.6 ± 3.9 | – |
| COc1ccc(NC(=O)NCCSc2nc3ccccc3c(=O)n2-c2ccccc2)cc1 [Compound 5a, 1-(4-Methoxyphenyl)-3-(2-((4-Oxo-3-Phenyl-3,4-Dihydroquinazolin-2-Yl)thio)ethyl)urea] | 79.5 ± 3.9 | 81.3 ± 4.3 | 62.7 to 83.4 | 62.7 ± 3.6 | 83.4 ± 4.4 | 29.4 ± 2.1 | – |
| O=C(NCCSc1nc2cc(Cl)ccc2c(=O)n1-c1ccccc1)NCc1ccc(Cl)cc1 [Compound 5p, 1-(2-((7-Chloro-4-Oxo-3-Phenyl-3,4-Dihydroquinazolin-2-Yl)thio)ethyl)-3-(4-Chlorobenzyl)urea] | 7.99 ± 0.5 | 9.72 ± 0.7 | 7.99 to 14.3 | 8.32 ± 0.7 | 14.3 ± 1.2 | 56.9 ± 3.3 | necrosis (Q1) (MCF-7 cells [8]): 4.23%; late apoptosis (Q2) (MCF-7 cells [8]; control 0.27%): 12.51%; early apoptosis (Q4) (MCF-7 cells [8]; control 0.61%): 26.11%; total apoptosis (MCF-7 cells [8]; control 2.29%): 42.85%; Cell Cycle Distribution (%) G2-M (MCF-7 cells [9]; DMSO control 16.75): 7.82%; Cell Cycle Distribution (%) S (MCF-7 cells [9]; DMSO control 29.16): 35.02%; Cell Cycle Distribution (%) G0-G1 (MCF-7 cells [9]; DMSO control 54.09): 57.16%; IC50 (VEGFR-2 enzyme): 0.117 µM; inhibition at 0.01 µM (VEGFR-2 enzyme): 31.4%; inhibition at 0.1 µM (VEGFR-2 enzyme): 44.4%; inhibition at 1 µM (VEGFR-2 enzyme): 70.5%; inhibition at 10 µM (VEGFR-2 enzyme): 88.3%; inhibition at 100 µM (VEGFR-2 enzyme): 93.5% |
| O=C(NCCSc1nc2cc(Cl)ccc2c(=O)n1-c1ccccc1)NCCc1ccc(Cl)cc1 [Compound 5r, 1-(2-((7-Chloro-4-Oxo-3-Phenyl-3,4-Dihydroquinazolin-2-Yl)thio)ethyl)-3-(4-Chlorophenethyl)urea] | 10.7 ± 0.9 | 17.7 ± 1.4 | 10.7 to 22.4 | 13.2 ± 1.1 | 22.4 ± 1.7 | 74.2 ± 4.1 | – |
| O=C(NCCSc1nc2cc(Cl)ccc2c(=O)n1-c1ccccc1)Nc1ccc(C(F)(F)F)cc1 [Compound 5m, 1-(2-((7-Chloro-4-Oxo-3-Phenyl-3,4-Dihydroquinazolin-2-Yl)thio)ethyl)-3-(4-(Trifluoromethyl)phenyl)urea] | 21.4 ± 1.8 | 30.7 ± 2.2 | 18.1 to 30.7 | 18.1 ± 1.5 | 27.9 ± 2.1 | 76.3 ± 4.3 | – |
| O=C(NCCSc1nc2ccccc2c(=O)n1-c1ccccc1)NCc1ccc(Cl)cc1 [Compound 5g, 1-(4-Chlorobenzyl)-3-(2-((4-Oxo-3-Phenyl-3,4-Dihydroquinazolin-2-Yl)thio)ethyl)urea] | 39.6 ± 2.6 | 47.2 ± 3.1 | 35.3 to 53.7 | 35.3 ± 2.6 | 53.7 ± 3.1 | 86 ± 4.8 | – |
| O=C(NCCSc1nc2cc(Cl)ccc2c(=O)n1-c1ccccc1)NCCc1ccccc1 [Compound 5q, 1-(2-((7-Chloro-4-Oxo-3-Phenyl-3,4-Dihydroquinazolin-2-Yl)thio)ethyl)-3-Phenethylurea] | 24.6 ± 2 | 41.6 ± 2.8 | – | 32.5 ± 2.5 | 45.2 ± 2.7 | 53 ± 3.1 | – |
| COc1ccc(CNC(=O)NCCSc2nc3cc(Cl)ccc3c(=O)n2-c2ccccc2)cc1 [Compound 5o, 1-(2-((7-Chloro-4-Oxo-3-Phenyl-3,4-Dihydroquinazolin-2-Yl)thio)ethyl)-3-(4-Methoxybenzyl)urea] | 86.5 ± 4.2 | 84.3 ± 4.6 | 69.3 to 90.2 | 69.3 ± 3.9 | 90.2 ± 4.8 | 35.9 ± 2.3 | – |
| O=C(NCCSc1nc2ccccc2c(=O)n1-c1ccccc1)Nc1ccc(Cl)cc1 [Compound 5b, 1-(4-Chlorophenyl)-3-(2-((4-Oxo-3-Phenyl-3,4-Dihydroquinazolin-2-Yl)thio)ethyl)urea] | 92.2 ± 4.7 | 88.5 ± 4.8 | 77.3 to 100 | 77.3 ± 4.2 | > 100 | 64.3 ± 3.7 | – |
| O=C(NCCSc1nc2cc(Cl)ccc2c(=O)n1-c1ccccc1)Nc1ccc(Cl)cc1 [Compound 5k, 1-(2-((7-Chloro-4-Oxo-3-Phenyl-3,4-Dihydroquinazolin-2-Yl)thio)ethyl)-3-(4-Chlorophenyl)urea] | 32.9 ± 2.3 | 40.9 ± 2.6 | 23.4 to 40.9 | 23.4 ± 2.1 | 38 ± 2.5 | > 100 | – |
| O=C(NCCSc1nc2ccccc2c(=O)n1-c1ccccc1)NCc1ccccc1 [Compound 5e, 1-Benzyl-3-(2-((4-Oxo-3-Phenyl-3,4-Dihydroquinazolin-2-Yl)thio)ethyl)urea] | 72.8 ± 3.6 | 65.7 ± 3.8 | – | 54.9 ± 3.3 | 75.3 ± 4.2 | > 100 | – |
| CNC(=O)c1cc(Oc2ccc(NC(=O)Nc3ccc(Cl)c(C(F)(F)F)c3)cc2)ccn1 [SOR, Sorafenib, reference compound] | 4.17 ± 0.2 | – | – | – | – | – | IC50 [10]: 17.3 µM |
| O=C(NCCSc1nc2ccccc2c(=O)n1-c1ccccc1)Nc1ccc(C(F)(F)F)cc1 [Compound 5d, 1-(2-((4-Oxo-3-Phenyl-3,4-Dihydroquinazolin-2-Yl)thio)ethyl)-3-(4-(Trifluoromethyl)phenyl)urea] | 4.81 ± 0.2 | 2.39 ± 0.1 | 2.39 to 8.94 | 6.09 ± 2.2 | 8.94 ± 0.7 | 36.3 ± 2.4 | IC50 (VEGFR-2 enzyme): 0.274 µM; inhibition at 0.01 µM (VEGFR-2 enzyme): 25.5%; inhibition at 0.1 µM (VEGFR-2 enzyme): 38.9%; inhibition at 1 µM (VEGFR-2 enzyme): 60.4%; inhibition at 10 µM (VEGFR-2 enzyme): 83.5%; inhibition at 100 µM (VEGFR-2 enzyme): 91% |
| O=C(NCCSc1nc2cc(Cl)ccc2c(=O)n1-c1ccccc1)Nc1ccc(Br)cc1 [Compound 5l, 1-(4-Bromophenyl)-3-(2-((7-Chloro-4-Oxo-3-Phenyl-3,4-Dihydroquinazolin-2-Yl)thio)ethyl)urea] | 37.2 ± 2.5 | 44.7 ± 2.9 | 28.6 to 49.4 | 28.6 ± 2.3 | 49.4 ± 2.9 | > 100 | – |
| O=C(NCCSc1nc2ccccc2c(=O)n1-c1ccccc1)NCCc1ccc(Cl)cc1 [Compound 5i, 1-(4-Chlorophenethyl)-3-(2-((4-Oxo-3-Phenyl-3,4-Dihydroquinazolin-2-Yl)thio)ethyl)urea] | 43.1 ± 2.8 | 49.8 ± 3.2 | 39.1 to 58.3 | 39.1 ± 2.7 | 58.3 ± 3.3 | > 100 | – |
